In general, EC50 refers to the concentration that produces a half-maximal response. A word on the MRT: it is a mean duration of stay, worked out from the concentration-time curve. As usually defined, the Vd is the apparent volume that relates the amount in the body to the concentration in plasma or blood. A lower Vd goes with little distribution into tissue. As a reminder, the Cmax is the maximum level reached in the sampled fluid or tissue. Usually half-life stands for how long it takes for the measured level to halve. A lower half-life goes with fast loss. Usually solubility stands for the dissolved amount per volume that the medium holds. A lower solubility goes with little dissolved substance. The CC50 is the concentration giving 50% cytotoxicity. A low value points to greater toxicity to the cells.

The structures appear in SMILES notation. Converted amounts (≈) assume the structure as drawn. The source made the active and inactive calls. The rule behind the calls is not given here. Square brackets hold non-standard residues; d marks the D form. Peptide text beside a SMILES is read from it. * marks the point of attachment. X1 = C=CCOC(=O)[C@]12CC[C@@H](C(=C)C)[C@@H]1[C@H]1CC[C@@H]3[C@@]4(C)CC[C@H](OC(=O)CCc5cn(CC(=O)*)nn5)C(C)(C)[C@@H]4CC[C@@]3(C)[C@]1(C)CC2; βAla = NCCC(=O)O

For series [1], the system named is Human immunodeficiency virus 1. As to the kind of experiment: Antiviral activity against HIV1 3B infected in human MT2 cells assessed as inhibition of viral entry compound treated at 200 nM at 6 hrs post infection measured 3 to 4 days post infection by time-of-addition assay.
In series [2] the test system is Human immunodeficiency virus 1. As to the kind of experiment: Antiviral activity against T20-sensitive HIV1 NL4-3 harboring gp41 D36G mutant infected in human MT2 cells. The series is classed as functional, organism-based. The method, boiled down:
(§1)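 MT-2 cells (1 × 10⁴) infected with 100 TCID₅₀ virus with or without peptides at graded concentrations. Culture supernatants collected on day 4 postinfection; p24 antigen quantified by ELISA. Percent inhibition and EC₅₀ calculated; tested in triplicate, mean ± standard deviation.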

Series [3] deals with Human immunodeficiency virus 1. As to the kind of experiment: Antiviral activity against T20-resistant HIV1 NL4-3 harboring gp41 D36G/V38A mutant infected in human MT2 cells. It counts as functional, organism-based. The method, boiled down: as §1
The subject of series [4] is Human immunodeficiency virus 1. As to the kind of experiment: Antiviral activity against T20-resistant HIV1 NL4-3 harboring gp41 D36G/V38A/N42D mutant infected in human MT2 cells. The series is classed as functional, organism-based. The method in brief: as §1
Series [5] relates to Human immunodeficiency virus 1. The series can be described thus: Antiviral activity against T20-resistant HIV1 NL4-3 harboring gp41 D36G/N42T/N43K mutant infected in human MT2 cells. It counts as functional, organism-based. The method in brief: as §1
For series [6], the system named is Human immunodeficiency virus 1. The series can be described thus: Antiviral activity against T20-resistant HIV1 NL4-3 harboring gp41 D36G/V38E/N42S mutant infected in human MT2 cells. The series is classed as functional, organism-based. The method in brief:
as §1

For series [7], the system named is Human immunodeficiency virus 1. The series can be described thus: Antiviral activity against T20-resistant HIV1 NL4-3 harboring gp41 D36G/V38A/N42T mutant infected in human MT2 cells. It counts as functional, organism-based. The method in brief: as §1
The test system of series [8] is Human immunodeficiency virus 1. As to the kind of experiment: Ratio of EC50 for T20-resistant HIV1 NL4-3 harboring gp41 D36G/V38A mutant infected in human MT2 cells to EC50 for T20-sensitive HIV1 NL4-3 harboring gp41 D36G mutant infected in human MT2 cells. The series is classed as functional. The method in brief: (§2)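 MT-2 cells (1 × 10⁴) infected with 100 TCID₅₀ of HIV-1 NL4-3 gp41 mutant virus with or without peptide at graded concentrations. Culture supernatants collected on day 4 postinfection and p24 antigen measured by ELISA. Percent inhibition and EC₅₀ calculated, triplicate, mean ± standard deviation. Fold change = EC₅₀ against each mutant divided by EC₅₀ against the D36G strain.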

For series [9], the system named is Human immunodeficiency virus 1. The series can be described thus: Ratio of EC50 for T20-resistant HIV1 NL4-3 harboring gp41 D36G/V38A/N42D mutant infected in human MT2 cells to EC50 for T20-sensitive HIV1 NL4-3 harboring gp41 D36G mutant infected in human MT2 cells. It counts as functional. The method, boiled down:
as §2

Series [10] relates to Human immunodeficiency virus 1. As to the kind of experiment: Ratio of EC50 for T20-resistant HIV1 NL4-3 harboring gp41 D36G/N42T/N43K mutant infected in human MT2 cells to EC50 for T20-sensitive HIV1 NL4-3 harboring gp41 D36G mutant infected in human MT2 cells. It counts as functional. The method in brief: as §2
Series [11] deals with Human immunodeficiency virus 1. The series can be described thus: Ratio of EC50 for T20-resistant HIV1 NL4-3 harboring gp41 D36G/V38E/N42S mutant infected in human MT2 cells to EC50 for T20-sensitive HIV1 NL4-3 harboring gp41 D36G mutant infected in human MT2 cells. It counts as functional. The method, boiled down:
as §2

The subject of series [12] is Human immunodeficiency virus 1. The series can be described thus: Ratio of EC50 for T20-resistant HIV1 NL4-3 harboring gp41 D36G/V38A/N42T mutant infected in human MT2 cells to EC50 for T20-sensitive HIV1 NL4-3 harboring gp41 D36G mutant infected in human MT2 cells. The series is classed as functional. The method, boiled down: as §2
In series [13] the test system is Rattus norvegicus. As to the kind of experiment: AUC (0 to t) in rat at 4 mg/kg, iv administered as single dose. Also noted: dose 4 mg/kg, route intravenous. As to conditions: in vivo. The series is classed as ADME, organism-based, Plasma. The method, boiled down:
(§3)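 Rats given one intravenous dose of 4 mg/kg. Peptide measured in plasma over time. Parameters (AUC(0−t), MRT(0−t), t1/2, Vd, Cmax) derived by model-independent analysis.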

Series [14] in a line: Mean residence time in rat at 4 mg/kg, iv administered as single dose. The series is classed as ADME, organism-based. More on the design: dose 4 mg/kg, route intravenous. As to conditions: in vivo. The method in brief: as §3
Series [15] concerns Rattus norvegicus. The series can be described thus: Half life in rat at 4 mg/kg, iv at 4 mg/kg, iv administered as single dose. As to conditions: in vivo. The series is classed as ADME, organism-based. The method, boiled down: as §3
A short description of series [16]: Volume of distribution in rat at 4 mg/kg, iv administered as single dose. It counts as ADME, organism-based. Also noted: dose 4 mg/kg, route intravenous. As to conditions: in vivo. The method in brief:
as §3

Series [17] has as its system Rattus norvegicus. As to the kind of experiment: Cmax in rat at 4 mg/kg, iv administered as single dose. Also noted: dose 4 mg/kg, route intravenous. As to conditions: in vivo. It counts as ADME, organism-based. The method, boiled down: as §3
The nature of series [18]: Half life in rat liver homogenate at 8 ug/ml. The series is classed as ADME, tissue-based.
Series [19] in a line: Half life of the compound at 8 ug/ml by proteinase K digestion assay. The series is classed as ADME.
A short description of series [20]: Half life in rat kidney homogenate at 8 ug/ml. The series is classed as ADME, tissue-based.
Series [21] can be described thus: Solubility of the compound in pure water by UV spectrophotometry. It counts as physicochemical. The method in brief:
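About 1 mg of peptide dissolved in 10 μL water or PBS and centrifuged. Supernatant concentration of the tyrosine-containing conjugate determined from UV absorbance at 280 nm.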

The subject of series [22] is Human immunodeficiency virus 1. As to the kind of experiment: Antiviral activity against HIV1 3B infected in human MT2 cells assessed as inhibition of viral p24 antigen production by ELISA. It counts as functional, organism-based. As to conditions: Human immunodeficiency virus 1, 3B. The method in brief:
as §1
(In general: An ELISA detects its analyte on a solid surface through an enzyme-linked reagent.)

A short description of series [23]: Cytotoxicity against human MT2 cells after 4 days by XTT assay. The series is classed as cell-based. The method, boiled down: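 MT-2 cells (5 × 10⁵/mL) mixed with equal volumes of graded conjugate concentrations and held at 37 °C for 4 days. XTT (1 mg/mL) with 0.02 μM phenazine methosulfate added for 4 h, then A450 read. CC50 calculated from the dose–response.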
For orientation: Tetrazolium assays rely on reduction of a dye to a coloured formazan, in cell work by metabolically active cells.

For series [24], the system named is Human immunodeficiency virus 1. As to the kind of experiment: Antiviral activity against HIV1 BaL infected in human […] cells assessed as inhibition of viral replication. It counts as functional, organism-based. As to conditions: Human immunodeficiency virus 1, BaL. The method in brief: as §1
Series [25] can be described thus: Selectivity index, ratio of CC50 for human MT2 cells to EC50 for HIV1 3B infected in human MT2 cells. It counts as toxicity, cell-based. As to conditions: read-out: Ratio CC50/EC50.
In series [26] the target is GP41 (Human immunodeficiency virus 1) (UniProt Q76270). The series can be described thus: Ratio of EC50 for HIV1 gp41-induced cell-cell fusion between viral envelope expressing human HL2/3 cells to CD4/CCR5 receptor expressing TZM-bl cells with wash out to EC50 for HIV1 gp41-induced cell-cell fusion between viral envelope expressing human HL2/3 cells to CD4/CCR5 receptor expressing TZM-bl cells. It counts as cell-based. The method in brief:
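Peptides preincubated with TZM-bl cells at 37 °C for 1 h, with or without washing away unbound peptide. EC50 compared between washed and unwashed cells, giving the n-fold change. Triplicates, mean ± SD.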

The test system of series [27] is Human immunodeficiency virus 1. The series can be described thus: Antiviral activity against HIV1 3B infected in human MT2 cells assessed as inhibition of viral entry compound treated at 100 nM at 1 hr post infection measured 3 to 4 days post infection by time-of-addition assay.

For `Cc1cn([C@H]2C[C@H](N=[N+]=[N-])[C@@H](CO)O2)c(=O)[nH]c1=O`, the inhibition result in series [1] is “Active”.
On to `C=CCOC(=O)[C@]12CC[C@@H](C(=C)C)[C@@H]1[C@H]1CC[C@@H]3[C@@]4(C)CC[C@H](OC(=O)CCc5cn(CC(=O)NCCCC[C@H](NC(=O)CCNC(=O)[C@H](CC(C)C)NC(=O)[C@H](CC(C)C)NC(=O)[C@H](CCC(=O)O)NC(=O)[C@H](CCC(N)=O)NC(=O)[C@H](CCC(=O)O)NC(=O)[C@H](CC(N)=O)NC(=O)[C@H](CCCCN)NC(=O)[C@H](CCC(=O)O)NC(=O)[C@H](CCC(N)=O)NC(=O)[C@H](CCC(N)=O)NC(=O)[C@H](CC(N)=O)NC(=O)[C@H](CCC(N)=O)NC(=O)[C@H](CO)NC(=O)[C@H](CCC(=O)O)NC(=O)[C@H](CCC(=O)O)NC(=O)[C@@H](NC(=O)[C@H](CC(C)C)NC(=O)[C@H](CO)NC(=O)[C@H](Cc6cnc[nH]6)NC(=O)[C@@H](NC(=O)[C@H](CC(C)C)NC(=O)[C@H](CO)NC(=O)[C@@H](NC(=O)[C@H](Cc6ccc(O)cc6)NC(=O)[C@H](CC(N)=O)NC(=O)[C@H](CC(N)=O)NC(C)=O)[C@@H](C)O)[C@@H](C)CC)[C@@H](C)CC)C(N)=O)nn5)C(C)(C)[C@@H]4CC[C@@]3(C)[C@]1(C)CC2` (Ac-NNYTSLIHSLIEESQNQQEKNEQELL[βAla]K(X1)-NH2), for which the EC50 in [2] is 29.2 nM; in series [3], 135 nM; in [4] it was 34.4 nM; in series [5], 192 nM; in series [6], 322 nM; in series [7], 308 nM. The EC50 in [22] was 4.28 nM; in [24], 6.9 nM. For the same molecule, the “Ratio EC50” value is 4.6 in [8]; 1.2 in series [9]; 6.5 in series [10]; 11 in [11]; 10 in series [12]; 11 in [26]. Further, in [13], the AUCt came to 101 µg·h/mL. The MRT in series [14] worked out at 191 min. In series [15], this molecule yielded a t1/2 of 188 min. This molecule also registered a Vd in series [16] of 0.17 L/kg. Moreover, the peak concentration (Cmax) in series [17] is 40400 ng/mL. The results for the half-life at 8 ug/ml in [18], in series [19] and in series [20] were 48.9 min, 54.3 min and 35.9 min, respectively. In addition, the solubility in series [21] worked out at 18.2 mg/mL (≈ 4.55 mM). This molecule also registered a CC50 at 96 h in series [23] of 14300 nM. In addition, in [25], the selectivity ratio is 3350. Moreover, in series [27], the inhibition entry was “Active”.

For the origin of these results see ChEMBL document CHEMBL3351900, “Conjugation of a nonspecific antiviral sapogenin with a specific HIV fusion inhibitor: a promising strategy for discovering new antiviral therapeutics” (J Med Chem, 2014).
